From ChEMBL document CHEMBL2150909, “Imidazo[1,2-a]pyridines: orally active positive allosteric modulators of the metabotropic glutamate 2 receptor” (J Med Chem, 2012) come the findings set out here.

Data set [1] has as its target T1, Metabotropic glutamate receptor 2 (Homo sapiens, UniProt Q14416). The data set is described as follows: Agonist activity at human mGlu 2 expressed in CHO cells by PAM assay relative to glutamate. In kind it is functional, cell-based. The essentials:
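The assay measured [35S]GTPγS binding to membranes from CHO cells expressing human mGluR2. Cells were butyrate-stimulated (5 mM, 24 h) before membranes were prepared. Membranes were preincubated for 30 min at 30 °C in HEPES pH 7.4 buffer (NaCl, MgCl2, 50 μM GDP) with compound (0.3 nM–50 μM, 11 concentrations) plus EC25 glutamate. [35S]GTPγS (0.1 nM final) was then added for 30 min at 30 °C. Bound label was collected by filtration and counted. Runs were done at least in triplicate with duplicate points, and a four-parameter logistic fit gave the values.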
Target sequence in this assay (Q14416 19-872 limits assumed): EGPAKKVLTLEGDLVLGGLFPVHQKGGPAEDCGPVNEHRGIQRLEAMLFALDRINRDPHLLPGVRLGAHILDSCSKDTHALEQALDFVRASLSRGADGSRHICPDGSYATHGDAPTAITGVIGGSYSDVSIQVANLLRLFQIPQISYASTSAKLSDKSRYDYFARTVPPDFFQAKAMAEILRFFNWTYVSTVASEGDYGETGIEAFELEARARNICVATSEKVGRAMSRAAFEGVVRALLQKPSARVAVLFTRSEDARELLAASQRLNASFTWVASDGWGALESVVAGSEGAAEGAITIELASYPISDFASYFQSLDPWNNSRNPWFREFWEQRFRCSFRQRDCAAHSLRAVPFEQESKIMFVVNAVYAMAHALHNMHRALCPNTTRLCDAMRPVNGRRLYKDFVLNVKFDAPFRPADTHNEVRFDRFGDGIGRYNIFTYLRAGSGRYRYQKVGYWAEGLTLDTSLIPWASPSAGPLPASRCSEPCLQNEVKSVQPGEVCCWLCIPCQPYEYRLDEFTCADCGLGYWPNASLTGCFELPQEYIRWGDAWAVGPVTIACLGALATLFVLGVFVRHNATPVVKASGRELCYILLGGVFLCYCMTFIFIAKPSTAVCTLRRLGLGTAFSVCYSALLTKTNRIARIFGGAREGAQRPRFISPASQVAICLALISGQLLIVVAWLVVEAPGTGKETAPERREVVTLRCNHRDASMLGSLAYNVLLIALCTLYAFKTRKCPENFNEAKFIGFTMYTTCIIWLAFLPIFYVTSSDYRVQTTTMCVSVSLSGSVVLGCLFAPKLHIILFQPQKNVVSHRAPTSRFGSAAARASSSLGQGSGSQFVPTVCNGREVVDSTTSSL

The target in data set [2] is T1, Metabotropic glutamate receptor 2. Description: Agonist activity at human mGlu 2 expressed in CHO cells assessed as [35S]GTPgammaS binding by liquid scintillation analysis. Format: functional, cell-based. In outline: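 Membranes from butyrate-stimulated (5 mM, 24 h) CHO cells expressing human mGlu2. Preincubated 30 min at 30 °C in HEPES pH 7.4 with NaCl, MgCl2, 50 μM GDP and saponin; modulator 0.3 nM–50 μM, no added glutamate. [35S]GTPγS 0.1 nM final, 30 min at 30 °C, filtered, scintillation counted. Nonspecific binding defined with cold GTP; 11 concentrations in duplicate, ≥3 curves.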
For orientation: GTPγS resists hydrolysis and so accumulates on activated G proteins.
Target sequence in this assay (Q14416 whole entry): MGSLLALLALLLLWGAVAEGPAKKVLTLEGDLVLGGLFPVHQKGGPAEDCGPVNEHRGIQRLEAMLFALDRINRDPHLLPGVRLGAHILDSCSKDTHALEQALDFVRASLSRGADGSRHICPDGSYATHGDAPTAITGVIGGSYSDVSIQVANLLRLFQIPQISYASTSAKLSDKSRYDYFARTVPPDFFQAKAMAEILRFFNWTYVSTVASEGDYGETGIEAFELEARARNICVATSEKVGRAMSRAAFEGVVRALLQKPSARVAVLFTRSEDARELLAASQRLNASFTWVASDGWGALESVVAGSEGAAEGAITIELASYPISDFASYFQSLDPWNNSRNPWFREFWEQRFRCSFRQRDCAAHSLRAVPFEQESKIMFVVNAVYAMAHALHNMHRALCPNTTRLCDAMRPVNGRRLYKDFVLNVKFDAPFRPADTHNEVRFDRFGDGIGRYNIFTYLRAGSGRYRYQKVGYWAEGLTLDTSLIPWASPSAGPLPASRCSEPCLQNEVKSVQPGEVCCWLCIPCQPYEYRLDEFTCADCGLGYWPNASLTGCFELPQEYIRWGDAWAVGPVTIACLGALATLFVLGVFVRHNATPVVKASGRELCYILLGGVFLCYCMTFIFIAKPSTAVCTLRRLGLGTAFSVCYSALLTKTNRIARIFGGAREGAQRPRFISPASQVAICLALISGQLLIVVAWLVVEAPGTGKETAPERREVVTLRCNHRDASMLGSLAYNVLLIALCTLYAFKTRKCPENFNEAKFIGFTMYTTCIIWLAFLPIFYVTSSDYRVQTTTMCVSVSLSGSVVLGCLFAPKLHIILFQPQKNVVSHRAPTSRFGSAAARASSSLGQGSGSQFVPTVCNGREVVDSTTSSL

Data set [3] is described as follows: Metabolic stability of human liver microsomes assessed as compound metabolized at 5 uM after 15 mins. Format: ADME, Microsome. Particulars: read-out: Drug metabolism. The essentials:
(§1)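 Test compound at 5 μM incubated 15 min with rat or human liver microsomes; read-out is percent of compound metabolized.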

A short description of data set [4]: Metabolic stability of Sprague-Dawley rat liver microsomes assessed as compound metabolized at 5 uM after 15 mins. As to conditions: read-out: Drug metabolism. In kind it is ADME, Microsome. The essentials:
as §1
In general terms: Liver microsomes are vesicles of endoplasmic reticulum, rich in cytochrome P450 enzymes.

A short description of data set [5]: Drug uptake in Sprague-Dawley rat brain at 10 mg/kg, sc after 1 hr. The arrangement: dose 10 mg/kg, route subcutaneous. As to conditions: read-out: Drug uptake. In kind it is ADME, organism-based. In outline: (§2)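 Brain exposure in male Sprague-Dawley rats after a 10 mg/kg subcutaneous dose, vehicle 20% HP-β-CD at pH 4. Brain level measured in ng/g alongside plasma in ng/mL; geometric mean of at least two runs ± SEM.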

Data set [6] is described as follows: Drug uptake in Sprague-Dawley rat brain at 10 mg/kg, sc after 2 hrs. Format: ADME, organism-based. The arrangement: dose 10 mg/kg, route subcutaneous. As to conditions: read-out: Drug uptake. In outline:
as §2

Data set [7] can be described thus: Drug uptake in Sprague-Dawley rat brain at 10 mg/kg, sc after 4 hrs. In kind it is ADME, organism-based. The arrangement: dose 10 mg/kg, route subcutaneous. As to conditions: read-out: Drug uptake. The essentials: as §2
A short description of data set [8]: Plasma concentration in Sprague-Dawley rat at 10 mg/kg, sc after 1 hr. In kind it is ADME, organism-based. The arrangement: dose 10 mg/kg, route subcutaneous. The essentials: (§3)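 Male Sprague−Dawley rats given 10 mg/kg subcutaneously, vehicle 20% HP-β-CD at pH 4. Plasma (ng/mL) and brain (ng/g) drug levels determined at the listed post-dose time; B/P ratio derived from them. Values are geometric means of at least two runs ± SEM.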

A short description of data set [9]: Plasma concentration in Sprague-Dawley rat at 10 mg/kg, sc after 2 hrs. In kind it is ADME, organism-based. Further details: dose 10 mg/kg, route subcutaneous. The essentials:
as §3

Data set [10] can be described thus: Plasma concentration in Sprague-Dawley rat at 10 mg/kg, sc after 4 hrs. Format: ADME, organism-based. The arrangement: dose 10 mg/kg, route subcutaneous. In outline:
as §3

A short description of data set [11]: Ratio of drug level in brain to plasma of Sprague-Dawley rat at 10 mg/kg, sc after 1 hr. In kind it is ADME, organism-based. As to conditions: read-out: BPR. Further details: dose 10 mg/kg, route subcutaneous. In outline: as §3
The nature of data set [12]: Ratio of drug level in brain to plasma of Sprague-Dawley rat at 10 mg/kg, sc after 2 hrs. Format: ADME, organism-based. Further details: dose 10 mg/kg, route subcutaneous. As to conditions: read-out: BPR. In outline:
as §3

A short description of data set [13]: Ratio of drug level in brain to plasma of Sprague-Dawley rat at 10 mg/kg, sc after 4 hrs. Format: ADME, organism-based. As to conditions: brain and plasma, read-out: BPR. The arrangement: dose 10 mg/kg, route subcutaneous. In outline:
as §3

Data set [14] can be described thus: Cmax in Sprague-Dawley rat at 10 mg/kg, po and 2.5 mg/kg, iv. As to conditions: in vivo. In kind it is ADME, organism-based. In outline:
(§4)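 Rat PK: compounds formulated in 20% HP-β-CD at pH 4 and given orally and intravenously. Values are geometric means of at least two runs ± SEM.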

A short description of data set [15]: Tmax in Sprague-Dawley rat at 10 mg/kg, po and 2.5 mg/kg, iv. Format: ADME, organism-based. Particulars: in vivo. In outline:
as §4

Data set [16] in a line: AUC (0 to infinity) in Sprague-Dawley rat at 10 mg/kg, po and 2.5 mg/kg, iv. Format: ADME, organism-based. Particulars: plasma. The essentials:
as §4

Data set [17] can be described thus: Half life in Sprague-Dawley rat at 10 mg/kg, po and 2.5 mg/kg, iv. In kind it is ADME, organism-based. As to conditions: in vivo. The essentials:
as §4

A short description of data set [18]: Clearance in Sprague-Dawley rat at 10 mg/kg, po and 2.5 mg/kg, iv. In kind it is ADME, organism-based. As to conditions: in vivo.
Data set [19] can be described thus: Drug uptake in SPF Swiss mouse brain at 10 mg/kg, sc after 1 hr. In kind it is ADME, organism-based. Further details: dose 10 mg/kg, route subcutaneous. As to conditions: read-out: Drug uptake. In outline:
(§5)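 Male Swiss SPF mice dosed subcutaneously at 10 mg/kg in 20% HP-β-CD, pH 4. Brain levels measured in ng/g and plasma levels in ng/mL at the stated time, with brain/plasma ratio; geometric mean of at least two runs ± SEM.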

Data set [20] can be described thus: Drug uptake in SPF Swiss mouse brain at 10 mg/kg, sc after 2 hrs. Further details: dose 10 mg/kg, route subcutaneous. As to conditions: read-out: Drug uptake. Format: ADME, organism-based. In outline:
as §5

Data set [21] in a line: Drug uptake in SPF Swiss mouse brain at 10 mg/kg, sc after 4 hrs. In kind it is ADME, organism-based. The arrangement: dose 10 mg/kg, route subcutaneous. As to conditions: read-out: Drug uptake. In outline:
as §5

Data set [22] is described as follows: Plasma concentration in SPF Swiss mouse at 10 mg/kg, sc after 1 hr. In kind it is ADME, organism-based. Further details: dose 10 mg/kg, route subcutaneous. In outline:
as §5

Data set [23] in a line: Plasma concentration in SPF Swiss mouse at 10 mg/kg, sc after 2 hrs. In kind it is ADME, organism-based. The arrangement: dose 10 mg/kg, route subcutaneous. In outline:
as §5

A short description of data set [24]: Plasma concentration in SPF Swiss mouse at 10 mg/kg, sc after 4 hrs. In kind it is ADME, organism-based. Further details: dose 10 mg/kg, route subcutaneous. The essentials: as §5
The nature of data set [25]: Ratio of drug level in brain to plasma of SPF Swiss mouse at 10 mg/kg, sc after 1 hr. In kind it is ADME, organism-based. The arrangement: dose 10 mg/kg, route subcutaneous. Particulars: read-out: BPR. In outline:
(§6)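 Male Swiss SPF mice, single subcutaneous dose of 10 mg/kg in 20% HP-β-CD at pH 4. Brain levels (ng/g) and plasma levels (ng/mL) measured at the stated time after dosing; brain-to-plasma ratio taken from these. Geometric mean of at least two runs ± SEM.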

Data set [26] is described as follows: Ratio of drug level in brain to plasma of SPF Swiss mouse at 10 mg/kg, sc after 2 hrs. In kind it is ADME, organism-based. The arrangement: dose 10 mg/kg, route subcutaneous. Particulars: read-out: BPR. The essentials: as §6
The nature of data set [27]: Ratio of drug level in brain to plasma of SPF Swiss mouse at 10 mg/kg, sc after 4 hrs. In kind it is ADME, organism-based. The arrangement: dose 10 mg/kg, route subcutaneous. Particulars: read-out: BPR. In outline:
as §6

Data set [28] in a line: Oral bioavailability in Sprague-Dawley rat at 10 mg/kg. Format: ADME, organism-based. As to conditions: in vivo. The essentials: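 Male Sprague-Dawley rats given 10 mg/kg orally and/or 1.25 mg/kg intravenously; compound formulated in 20% HP-β-CD at pH 4. Cmax, tmax, AUC0−inf, t1/2, clearance and oral bioavailability F derived from plasma levels; geometric mean of at least two runs ± SEM.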

Turning to `N#Cc1c(-c2ccc(N3CCOCC3)c(Cl)c2)ccn2c(CC(F)(F)F)cnc12`, the Emax (commonly the maximal effect, on the per cent scale that the assay sets) in data set [1] turned out to be 167%.
As to `N#Cc1c(-c2ccc3c(c2)OCCN3)ccn2c(CC(F)(F)F)cnc12`, the EC50 (usually the concentration at which the effect is half-maximal) in data set [2] was 1660 nM. The Emax in data set [1] was found to be 232%. Also, the results for the metabolised at 0.25 h, 5 µM in data set [3] and in [4] were 45% and 100%, respectively.
Turning to `N#Cc1c(-c2ccc3c(c2)OCCNC3)ccn2c(CC(F)(F)F)cnc12`, the Emax in [1] is 105%.
For `O[C@H]1CC[C@H](Nc2ccc(-c3ccn4c(CC(F)(F)F)cnc4c3Cl)cc2Cl)CC1`, the EC50 in data set [2] is 150 nM. The maximal effect (Emax) in data set [1] came out at 293%. The metabolised at 0.25 h, 5 µM in [3] was 16%; in [4], 15%. The figures for the concentration at 1 h in data set [5] and in [8] were 1000 ng/g and 2140 ng/mL, respectively. The concentration at 2 h in [6] is 1220 ng/g; in data set [9], 1280 ng/mL. The concentration at 4 h in [7] was 485 ng/g; in data set [10], 708 ng/mL. The Kp at 1 h in data set [11] came out at 0.5. Also, the Kp at 2 h in data set [12] was 1. Further, in data set [13], the Kp at 4 h was 0.7.
With `Cn1ccc2cc(-c3ccn4c(CC(F)(F)F)cnc4c3C#N)ccc21`, the Emax in [1] was determined as 154%. Also, the metabolised at 0.25 h, 5 µM in data set [3] was 28%; in [4], 55%.
In the case of `N#Cc1c(-c2cc(Cl)c3[nH]ccc3c2)ccn2c(CC(F)(F)F)cnc12`, the concentration for a half-maximal effect (EC50) in data set [2] is 320 nM. The Emax in data set [1] was 277%. Moreover, the metabolised at 0.25 h, 5 µM in [3] stood at 35%; in data set [4] it was 49%.
Consider `N#Cc1c(-c2ccc(NC3CCOCC3)c(Cl)c2)ccn2c(CC(F)(F)F)cnc12`, for which the Emax in data set [1] worked out at 307%. Also, the metabolised at 0.25 h, 5 µM is 21% in [3] and 36% in data set [4].
For `N#Cc1c(-c2ccc3c(ccn3[C@H]3CC[C@H](O)CC3)c2)ccn2c(CC(F)(F)F)cnc12`, the EC50 in data set [2] stood at 330 nM. Moreover, the Emax in data set [1] worked out at 237%. Moreover, the metabolised at 0.25 h, 5 µM amounted to 4% in [3] and 15% in data set [4]. The maximum concentration (Cmax) (as a rule, the peak of the concentration-time curve) in data set [14] was 1060 ng/mL. For the same compound, in data set [15], the Tmax (usually the time from dosing to the highest level) was 1.7 h. The AUC(0-inf) (usually total exposure, with the tail of the curve extrapolated) in data set [16] amounted to 7520 ng·h/mL. Further, the half-life (as a rule, the time in which the quantity being followed falls by half) in data set [17] was 168 min. This compound also showed a clearance in data set [18] of 11.7 mL/min/kg. Further, the results for the concentration at 1 h in [19] and in data set [22] were 322 ng/g and 4170 ng/mL, respectively. Moreover, the concentration at 2 h in [20] was 469 ng/g; in data set [23], 4500 ng/mL. The concentration at 4 h in data set [21] stood at 280 ng/g; in data set [24], 3860 ng/mL. For the same compound, the Kp at 1 h in [25] is 0.1. In addition, in [26], the Kp at 2 h amounted to 0.1. Moreover, the Kp at 4 h in [27] was found to be 0.1. Also, in data set [28], the bioavailability – broadly, dose-corrected exposure relative to a reference, in per cent – was determined as 50%.
